Compounds with a hit are over-represented: about 4.5% of the library has one in this group of screens.
CHO parental Ca: ATP-evoked calcium signal inhibitors, parental CHO, primary screen, counter-screen for OX1R antagonist project, cell-based, fluorescence, Fluo-8 calcium dye; 330,000 tested, 0.63% active; AID 463079, 2010; inhibition, % at 5.6 µM; parental CHO-K1, ATP-induced calcium, Fluo-8 fluorescence;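 active = inhibition above that plate's mean sample inhibition plus 3 SD, cut at about 26% in these data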;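 note: 0% = ATP-challenged DMSO wells and 100% = DMSO wells without ATP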
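Test system: parental CHO cells; detection: calcium-sensitive Fluo-8 fluorescence; evaluation: percent inhibition of calcium signal; also added: ATP as calcium-mobilizing challenge; repeats: one well per compound; control set: ATP-challenged DMSO wells low, unchallenged DMSO wells high; compound: single nominal dose of 5.6 µM per compound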
TAAR1 ag: human TAAR1 agonists, primary screen, Fluo-8 calcium fluorescence, CHO RD-HGA16 cells. activation, % at 3 µM. 360,000 tested, 0.99% active. Trace amine-associated receptor 1 (Homo sapiens), Q96RJ0. AID 624467, 2012. vehicle wells 0%, saturating PEA agonist 100%;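 active = activation above the mean activation of all test compounds in the run plus 3 SD, cut at about 38% in these data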
Target sequence (Q96RJ0 whole entry, looked up): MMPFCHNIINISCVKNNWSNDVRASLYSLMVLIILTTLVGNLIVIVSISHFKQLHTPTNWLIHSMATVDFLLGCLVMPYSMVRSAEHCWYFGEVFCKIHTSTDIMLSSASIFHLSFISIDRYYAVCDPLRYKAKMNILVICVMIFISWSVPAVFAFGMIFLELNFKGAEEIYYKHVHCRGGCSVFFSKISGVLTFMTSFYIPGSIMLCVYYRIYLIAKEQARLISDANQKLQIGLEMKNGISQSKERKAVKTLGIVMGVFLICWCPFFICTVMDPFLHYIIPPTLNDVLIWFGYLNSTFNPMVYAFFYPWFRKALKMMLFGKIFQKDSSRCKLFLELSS
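test system = CHO RD-HGA16 cells carrying human TAAR1 plus Gα16 | schedule = 17-24 h seeding, 75 min 37 °C dye, 30 min RT | compound dosing = 3 µM single concentration | control set = DMSO and PEA EC100 | replicates = n 1 | signal = Fluo-8 fluorescence, 5 s baseline then 140 s kinetic read | measure = percent activation vs PEA EC100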
OX1R antag-1: antagonists of human orexin 1 receptor (OX1R); OX1R-expressing cells, FRET antagonist read-out; Orexin/Hypocretin receptor type 1 (Homo sapiens), O43613; inhibition, % at 6.6 µM; 330,000 tested, 1.8% active; in the data active = inhibition mostly above about 38%, no sharp cut-off; inactive = mostly below about 40%;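 note: 0% = agonist challenge alone and 100% = reference antagonist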
Target sequence (O43613 whole entry, looked up): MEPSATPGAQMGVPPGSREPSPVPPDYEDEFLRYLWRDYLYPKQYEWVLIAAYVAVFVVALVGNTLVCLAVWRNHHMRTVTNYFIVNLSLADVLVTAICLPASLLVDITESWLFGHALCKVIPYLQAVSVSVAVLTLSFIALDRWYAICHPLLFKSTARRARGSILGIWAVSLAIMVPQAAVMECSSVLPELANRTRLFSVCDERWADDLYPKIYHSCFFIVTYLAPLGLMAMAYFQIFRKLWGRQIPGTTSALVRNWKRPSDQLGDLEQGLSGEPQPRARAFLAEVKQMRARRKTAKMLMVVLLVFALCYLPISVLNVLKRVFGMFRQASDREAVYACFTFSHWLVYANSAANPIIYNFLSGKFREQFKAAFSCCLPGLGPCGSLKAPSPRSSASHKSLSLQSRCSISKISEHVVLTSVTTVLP
TAAR1 antag: human TAAR1 antagonists, primary screen, Fluo-8 calcium fluorescence, CHO RD-HGA16 cells | Trace amine-associated receptor 1 (Homo sapiens), Q96RJ0 | antagonist | inhibition, % at 3 µM | 360,000 tested, 1.5% active | AID 624466, 2012;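 active = inhibition above a per-plate cutoff, the mean inhibition of test compounds on that plate plus 3 SD, cut at about 49% in these data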;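 note: 0% = DMSO plus EC80 beta-PEA response and 100% = DMSO alone without agonist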
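test system = CHO RD-HGA16 cells bearing hTAAR1 | replication = singlicate | controls = DMSO-only wells and EC80 β-PEA-stimulated wells | reagent = EC80 β-phenethylamine stimulus | read-out basis = percent inhibition of PEA-evoked calcium signal, max/basal emission ratio | schedule = seeding 17-24 h prior, 75-min 37 °C, 30-min RT dye loading | signal = kinetic Fluo-8 calcium fluorescence measurement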
GPR7 antagonist: GPR7 receptor antagonists, primary screen, cell-based, fluorescence, single concentration; Neuropeptides B/W receptor type 1 (Homo sapiens), P48145; GPR7-expressing cells, fluorescence antagonist assay; inhibition, % at 4.4 µM; 290,000 tested, 1.1% active; AID 1861, 2009; in the data active = inhibition above about 16%, passing the limit was not always enough;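 note: cells stimulated with the agonist NPW; 0% = agonist with vehicle and 100% = vehicle without agonist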
OX1R antag-2: OX1R (HCRTR1) antagonists, primary screen, fluorescence, CHO/OX1R cells, Fluo-8 calcium, orexin A | Fluo-8 calcium fluorescence | inhibition, % at 5 µM | 330,000 tested, 0.43% active | Orexin/Hypocretin receptor type 1 (Homo sapiens), O43613 | AID 434989, 2010;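 active = inhibition above its plate's threshold, mean inhibition of all tested compounds on the plate plus 3 SD, cut at about 37% in these data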;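 note: 0% = orexin A challenge wells and 100% = SB-334867-A antagonist wells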
nonsel antag count: nonselective antagonists in TAAR1 counter-screen cells, counter-screen for hTAAR1 antagonist project, cell-based, fluorescence, calcium; AID 651780, 2012; shares compounds with TAAR1 antag; counterscreen cell line, antagonist mode; inhibition, % at 3 µM; 2,400 tested, 77% active; in the data active = inhibition above about 22%;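 note: CHO-Ga16 host cells stimulated with ATP at an EC80 level; 0% = agonist EC80 plus vehicle and 100% = vehicle without agonist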
TAAR1 antag conf: human TAAR1 antagonists, retest of hits, confirmation, cell-based, fluorescence | shares compounds with TAAR1 antag | TAAR1-expressing cells, fluorescence antagonist read-out | inhibition, % at 3 µM | 2,400 tested, 40% active | AID 651785, 2012; in the data active = inhibition above about 49%;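 note: CHO-Ga16 host cells challenged with agonist PEA near its EC80; 0% = agonist at EC80 plus vehicle and 100% = vehicle with no agonist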
Ga16 nonsel ag: calcium activation in Ga16-expressing cells, counter-screen for TAAR1 antagonist project, cell-based, fluorescence; 2,400 tested, 18% active; shares compounds with TAAR1 antag; agonist counterscreen; activation, % at 3 µM; in the data active = activation above about 12%;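 note: 0% = vehicle wells and 100% = saturating stimulus response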
TAAR1 ag counter: TAAR1 activation by candidate antagonists – cell-based, fluorescence, counter-screen for TAAR1 antagonist project. shares compounds with TAAR1 antag. hTAAR1 cell line, agonist mode. 2,400 tested, 2% active. activation, % at 3 µM; in the data active = activation above about 37%;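 note: CHO cells stably expressing TAAR1 with calcium dye readout; 0% = DMSO vehicle and 100% = full agonist response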
Active calls of the source: *; . = no result shown.

SMILES	CHO parental Ca	TAAR1 ag	OX1R antag-1	TAAR1 antag	GPR7 antagonist	OX1R antag-2	nonsel antag count	TAAR1 antag conf	Ga16 nonsel ag	TAAR1 ag counter
O=C(NCc1nc2ccccc2[nH]1)C1=C[C@@H](c2ccc(C(F)(F)F)cc2)C[C@@H](OCc2ccc(CO)cc2)O1	-4.9	11.8	10.3	51.9*	.	-22.4	25.2*	23.4	5.5	6.4
Cc1ccc([C@H]2C(C(=O)O)=CC[C@@H](c3ccc(Cl)cc3)N2S(=O)(=O)c2ccc(C)cc2)cc1	-6.2	5.9	39.5*	65.9*	.	36.7	11.2	45.7	2.4	0.5
COc1cc(NC(=O)c2cc3ccccc3o2)c(OC)cc1Cl	-23.2	10.3	-4.5	55.3*	-11.8	-13.3	16.5	53.7*	0.2	1.3
CC(=O)n1cc([C@H]2C=C(C(=O)N3CCN(Cc4ccccc4)CC3)O[C@@H](OCc3ccc(CO)cc3)C2)c2ccccc21	-22.0	26.6	13.1	69.4*	-13.9	-6.1	34.5*	46.0	9.0	8.9
CC1(Cc2ccccc2Cl)C(=O)Nc2c(Cl)ccc(Cl)c21 (stereo not drawn)	.	3.0	.	56.8*	.	.	0.0	31.9	15.3*	31.7
Cc1nc(N2CCN(Cc3ccc4c(c3)OCO4)CC2)c2oc3ccccc3c2n1	.	-0.2	.	72.1*	.	.	15.3	5.5	-1.2	-1.6
CCCCc1c(-c2ccccc2OC)ncn1Cc1ccc(Cl)cc1Cl	.	3.7	.	-14.0	.	.	.	.	.	.
CC[n+]1c(/C=C/c2ccc(OC(C)=O)c(OC)c2)ccc2ccccc21	.	0.5	.	-1.7	-14.6	.	.	.	.	.
COC(=O)c1cc(Nc2cc(C)c3c(O)cccc3n2)cc(C(=O)OC)c1	-12.6	8.6	27.3	63.4*	-19.2	-24.9	23.9*	36.7	5.2	15.4
Cc1onc(-c2c(Cl)cccc2Cl)c1C(=O)c1c[nH]c(C(=O)NCC2CCCO2)c1 (stereo not drawn)	2.0	26.4	22.0	62.1*	-6.9	-32.9	32.1*	45.5	10.9	13.2
COc1cccc(CNC(=O)[C@H]2CCCN2C(=O)[C@H]2CCCN2C(=O)OC(C)(C)C)c1	.	1.7	.	-10.5	.	.	.	.	.	.
NC(=O)c1cc[n+](Cc2ccc([N+](=O)[O-])cc2)cc1	3.5	2.2	52.2	13.3	-8.2	10.5	.	.	.	.
O=C(NCCCN1CCOCC1)c1ccccc1N1C(=O)[C@@H]2Cc3c([nH]c4ccccc34)C(c3ccc(F)cc3)N2C1=O (stereo partly drawn)	-20.0	11.9	1.5	72.8*	-6.5	-21.4	26.4*	40.8	6.2	7.5
COc1cc(/C=N/NC(=O)c2ccccn2)ccc1OC(=O)c1ccc(Br)cc1	12.9	2.0	6.4	40.1	-16.8	-7.4	.	.	.	.
C=C(C)C(=O)OCC(O)COc1ccc(C(C)(C)c2ccc(OCC(O)COC(=O)C(=C)C)cc2)cc1 (stereo not drawn)	56.8*	14.8	20.2	91.8*	.	25.3	55.3*	69.9*	19.3*	27.4
Cc1ccc(C(C(=O)NC2CCCCC2)N2CCC3(CC2)OCCO3)cc1 (stereo not drawn)	-2.9	3.4	10.7	8.6	12.0	-21.4	.	.	.	.
O=[N+]([O-])c1ccccc1-c1cc(-c2cc(Cl)ccc2O)n[nH]1	28.4	24.2	22.6	36.6	3.3	16.9	.	.	.	.
CCN1C[C@@H]2[C@@H]3C(=O)N(Cc4ccccc4)C(=O)[C@@H]3[C@](CC)(C1=O)N2C(=O)c1ccc(Cl)cc1	.	12.2	.	2.7	.	.	.	.	.	.
O=C(OCC(=O)N1CCN(C(=O)c2ccco2)CC1)c1cc(-c2cccc(Br)c2)nc2ccccc12	-22.3	17.2	61.6*	57.8*	-0.2	23.7	34.3*	43.5	5.4	0.8
O=C(CSc1cccc[n+]1[O-])Nc1ccc(Cl)cc1F	4.5	1.5	-1.2	-15.3	.	-24.5	.	.	.	.
Fc1cccc(-c2cc3nc4c(c(N5CCOCC5)n3n2)CCCC4)c1	-36.1	6.6	12.0	49.2*	-10.8	-14.1	18.3	25.9	5.2	10.9
Cc1cccc(/C=C2\Sc3ccc(C(=O)N4CCC(C(N)=O)CC4)cc3N(C)C2=O)c1	-4.7	7.5	3.0	60.2*	9.4	2.1	17.6	26.0	5.9	5.5
Cc1cc2c(c(=O)n1Cc1ccccn1)C(c1ccc3c(c1)OCO3)C(C#N)=C(N)O2 (stereo not drawn)	-4.4	4.9	7.9	106.0*	4.8	-10.4	10.3	11.7	4.4	0.9
Cc1cccc(N2CCN(C(=O)c3ccccc3OCc3c(C)noc3C)CC2)c1C	-15.7	5.0	2.1	9.4	.	-3.5	.	.	.	.
CCOC(=O)c1sc(N)c(C#N)c1CSc1nc2ccc(C)cc2[nH]1	-42.0	9.8	18.5	2.7	-5.4	-34.1	.	.	.	.
SMILES	CHO parental Ca	TAAR1 ag	OX1R antag-1	TAAR1 antag	GPR7 antagonist	OX1R antag-2	nonsel antag count	TAAR1 antag conf	Ga16 nonsel ag	TAAR1 ag counter
COc1ccccc1N(C)S(=O)(=O)c1ccc(C(=O)Nc2ccc(C(N)=O)cc2)cc1	-13.4	8.5	4.5	54.1*	.	5.4	23.8*	30.0	4.2	5.1
COc1ccc(OCC2CN(C3CCCC3)S(=O)(=O)CCO2)cc1 (stereo not drawn)	.	0.4	.	10.8	.	.	.	.	.	.
Cc1ccc(OCC(=O)Nc2cccc(-c3nnc(-c4ccccc4)o3)c2)c(C)c1	-15.9	15.1	13.8	65.9*	-13.1	-23.1	41.4*	64.0*	6.7	5.0
COc1cc(/C=C2\SC(=S)N(CCC(=O)Nc3ccccc3)C2=O)cc(OC)c1OC	-20.5	6.1	19.6	31.9	-0.1	-9.2	.	.	.	.
O=C(CN1CCN(c2ccccc2O)CC1)Nc1ccnn1C1CCCC1	-23.4	9.5	1.5	-5.6	.	-19.4	.	.	.	.
CN(Cc1c(C(=O)N/N=C/c2cccc(F)c2)nnn1-c1nonc1N)C1CCCCC1	-4.9	0.3	11.6	5.9	-9.6	-5.5	.	.	.	.
C/C(=N/NC(=O)c1nnn(-c2nonc2N)c1CSc1ccc(C)cc1)c1ccncc1	.	2.0	.	3.8	.	.	.	.	.	.
COc1cc(C(=O)N/N=C/c2ccc(OC(=O)c3ccccc3Cl)c(OC)c2)ccc1O	.	.	.	.	-12.4	.	.	.	.	.
